{"source": "ChEMBL document CHEMBL4138312", "about": "(J Med Chem, 2018)", "key": {"[1]": {"target": "T1, Tyrosine-protein kinase JAK3 (Homo sapiens, UniProt P52333)", "T1 sequence (P52333 whole entry)": "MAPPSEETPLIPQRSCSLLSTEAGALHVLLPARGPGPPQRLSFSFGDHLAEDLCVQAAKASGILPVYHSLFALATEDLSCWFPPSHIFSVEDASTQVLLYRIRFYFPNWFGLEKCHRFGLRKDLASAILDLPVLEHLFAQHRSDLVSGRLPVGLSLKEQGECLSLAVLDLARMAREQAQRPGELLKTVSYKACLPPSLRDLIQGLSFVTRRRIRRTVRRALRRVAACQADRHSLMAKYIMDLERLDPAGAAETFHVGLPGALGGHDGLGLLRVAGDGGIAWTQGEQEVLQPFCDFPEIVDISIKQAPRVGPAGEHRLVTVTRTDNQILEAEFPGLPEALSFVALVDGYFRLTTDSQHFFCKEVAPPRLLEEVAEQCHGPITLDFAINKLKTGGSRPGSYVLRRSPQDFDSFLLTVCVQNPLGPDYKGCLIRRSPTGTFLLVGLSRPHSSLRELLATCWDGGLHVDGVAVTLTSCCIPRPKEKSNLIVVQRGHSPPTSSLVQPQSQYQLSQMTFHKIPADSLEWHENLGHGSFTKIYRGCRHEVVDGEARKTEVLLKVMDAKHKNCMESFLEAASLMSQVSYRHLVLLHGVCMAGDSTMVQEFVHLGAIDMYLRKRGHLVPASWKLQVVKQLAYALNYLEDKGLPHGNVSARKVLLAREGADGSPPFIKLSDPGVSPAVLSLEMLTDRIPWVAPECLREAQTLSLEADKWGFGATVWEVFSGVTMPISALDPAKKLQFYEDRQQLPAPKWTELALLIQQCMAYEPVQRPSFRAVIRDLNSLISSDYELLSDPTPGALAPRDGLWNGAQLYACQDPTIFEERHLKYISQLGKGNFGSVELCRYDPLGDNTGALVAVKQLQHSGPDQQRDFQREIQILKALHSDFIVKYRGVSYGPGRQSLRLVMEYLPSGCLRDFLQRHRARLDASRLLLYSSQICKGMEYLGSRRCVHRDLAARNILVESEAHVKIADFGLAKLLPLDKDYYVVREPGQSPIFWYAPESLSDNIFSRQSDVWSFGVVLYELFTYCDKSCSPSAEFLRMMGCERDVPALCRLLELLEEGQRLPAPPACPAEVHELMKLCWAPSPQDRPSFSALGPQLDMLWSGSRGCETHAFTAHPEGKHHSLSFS", "experiment": "Inhibition of recombinant human JAK3 (781 to 1124 residues) expressed in insect cells using 5FAM-GEEPLYWSFPAKKK-NH2 as substrate after 10 mins by caliper assay", "method_in_brief": "(§1)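 Biochemical kinase inhibition IC50 measured at 5 mM ATP. Values are the geometric mean of at least two independent experiments.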"}, "[2]": {"target": "Non-receptor tyrosine-protein kinase TYK2 (Homo sapiens, UniProt P29597)", "sequence (P29597 whole entry, the tested form may be a part)": "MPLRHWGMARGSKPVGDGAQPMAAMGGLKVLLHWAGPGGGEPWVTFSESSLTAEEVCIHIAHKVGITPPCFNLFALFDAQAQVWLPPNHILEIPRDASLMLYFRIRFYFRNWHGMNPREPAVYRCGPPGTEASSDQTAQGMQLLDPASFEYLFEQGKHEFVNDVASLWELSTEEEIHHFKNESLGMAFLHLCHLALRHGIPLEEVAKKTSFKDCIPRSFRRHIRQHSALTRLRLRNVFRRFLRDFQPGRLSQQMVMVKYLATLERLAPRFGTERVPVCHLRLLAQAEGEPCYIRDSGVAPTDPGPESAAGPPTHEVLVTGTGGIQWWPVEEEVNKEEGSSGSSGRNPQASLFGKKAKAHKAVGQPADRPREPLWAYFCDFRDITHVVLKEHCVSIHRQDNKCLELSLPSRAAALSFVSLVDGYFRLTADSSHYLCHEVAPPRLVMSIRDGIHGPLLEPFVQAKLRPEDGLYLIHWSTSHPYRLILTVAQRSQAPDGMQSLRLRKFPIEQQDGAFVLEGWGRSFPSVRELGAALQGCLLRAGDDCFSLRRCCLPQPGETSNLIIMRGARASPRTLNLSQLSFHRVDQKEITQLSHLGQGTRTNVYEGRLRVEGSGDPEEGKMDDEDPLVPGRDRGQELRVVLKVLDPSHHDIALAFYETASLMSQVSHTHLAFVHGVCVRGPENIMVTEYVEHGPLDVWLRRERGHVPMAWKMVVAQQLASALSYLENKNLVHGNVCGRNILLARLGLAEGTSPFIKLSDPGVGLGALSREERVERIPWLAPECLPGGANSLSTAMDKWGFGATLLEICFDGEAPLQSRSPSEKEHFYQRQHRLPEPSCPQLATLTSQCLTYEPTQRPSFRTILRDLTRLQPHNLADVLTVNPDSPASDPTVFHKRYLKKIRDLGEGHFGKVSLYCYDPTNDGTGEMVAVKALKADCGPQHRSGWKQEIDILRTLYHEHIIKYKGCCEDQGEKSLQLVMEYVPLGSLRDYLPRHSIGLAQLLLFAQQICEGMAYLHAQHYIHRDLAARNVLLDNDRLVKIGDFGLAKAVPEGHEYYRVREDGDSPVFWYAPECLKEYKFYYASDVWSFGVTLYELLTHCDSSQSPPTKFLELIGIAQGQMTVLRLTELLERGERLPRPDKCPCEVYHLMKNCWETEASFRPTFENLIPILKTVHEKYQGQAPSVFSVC", "experiment": "Inhibition of recombinant human N-terminal GST-tagged TYK2 (871 to 1187 residues) expressed in baculovirus expression system using 5FAM-GEEPLYWSFPAKKK-NH2 as substrate after 10 mins by caliper assay", "method_in_brief": "as §1"}, "[3]": {"target": "Tyrosine-protein kinase JAK1 (Homo sapiens, UniProt P23458)", "experiment": "Inhibition of cytoplasmic recombinant human GST-tagged JAK1 (886 to 1154 residues) expressed in baculovirus at 1 uM", "method_in_brief": "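Single-concentration screen at 1 μM across a panel of 386 kinases to profile broad kinase selectivity.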"}, "JAK2": {"target": "JAK2 (Homo sapiens, UniProt O60674)", "sequence (O60674 whole entry)": "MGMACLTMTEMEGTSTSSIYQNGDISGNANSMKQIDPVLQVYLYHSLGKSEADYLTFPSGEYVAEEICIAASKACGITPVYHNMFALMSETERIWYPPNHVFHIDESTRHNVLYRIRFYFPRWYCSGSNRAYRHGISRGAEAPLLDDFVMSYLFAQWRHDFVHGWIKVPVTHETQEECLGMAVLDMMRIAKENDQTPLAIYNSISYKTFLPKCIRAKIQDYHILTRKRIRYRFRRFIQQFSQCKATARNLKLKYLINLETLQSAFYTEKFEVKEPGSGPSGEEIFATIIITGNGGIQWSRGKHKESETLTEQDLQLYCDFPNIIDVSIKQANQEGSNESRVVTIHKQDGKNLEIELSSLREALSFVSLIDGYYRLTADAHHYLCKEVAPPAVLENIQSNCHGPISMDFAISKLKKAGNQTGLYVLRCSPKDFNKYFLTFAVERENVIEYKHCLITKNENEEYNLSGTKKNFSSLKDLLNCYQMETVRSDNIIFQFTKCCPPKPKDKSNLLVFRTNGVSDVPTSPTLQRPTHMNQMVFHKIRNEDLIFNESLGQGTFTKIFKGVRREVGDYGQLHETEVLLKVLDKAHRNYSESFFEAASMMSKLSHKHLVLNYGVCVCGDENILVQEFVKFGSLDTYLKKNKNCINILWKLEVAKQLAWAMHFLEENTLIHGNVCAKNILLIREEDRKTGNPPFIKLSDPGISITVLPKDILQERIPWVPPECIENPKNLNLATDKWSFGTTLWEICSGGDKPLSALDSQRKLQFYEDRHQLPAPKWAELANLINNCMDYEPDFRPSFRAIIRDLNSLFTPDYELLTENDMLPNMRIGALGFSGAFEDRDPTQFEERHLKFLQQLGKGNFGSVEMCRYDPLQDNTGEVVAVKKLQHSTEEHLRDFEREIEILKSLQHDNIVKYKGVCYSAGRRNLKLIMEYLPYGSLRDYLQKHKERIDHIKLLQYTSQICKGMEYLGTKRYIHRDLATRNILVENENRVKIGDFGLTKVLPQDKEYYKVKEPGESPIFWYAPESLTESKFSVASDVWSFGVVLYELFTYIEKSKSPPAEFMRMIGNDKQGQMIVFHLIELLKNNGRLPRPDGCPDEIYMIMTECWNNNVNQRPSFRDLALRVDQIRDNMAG", "experiment": "Inhibition of catalytic recombinant human GST-tagged JAK2 expressed in baculovirus at 1 uM", "method_in_brief": "(§2)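 Kinase panel of 386 kinases, each screened at a single concentration of 1 μM.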"}, "[4]": {"target": "T2, Serine/threonine-protein kinase D1 (Homo sapiens) (UniProt Q15139)", "T2 sequence (whole entry)": "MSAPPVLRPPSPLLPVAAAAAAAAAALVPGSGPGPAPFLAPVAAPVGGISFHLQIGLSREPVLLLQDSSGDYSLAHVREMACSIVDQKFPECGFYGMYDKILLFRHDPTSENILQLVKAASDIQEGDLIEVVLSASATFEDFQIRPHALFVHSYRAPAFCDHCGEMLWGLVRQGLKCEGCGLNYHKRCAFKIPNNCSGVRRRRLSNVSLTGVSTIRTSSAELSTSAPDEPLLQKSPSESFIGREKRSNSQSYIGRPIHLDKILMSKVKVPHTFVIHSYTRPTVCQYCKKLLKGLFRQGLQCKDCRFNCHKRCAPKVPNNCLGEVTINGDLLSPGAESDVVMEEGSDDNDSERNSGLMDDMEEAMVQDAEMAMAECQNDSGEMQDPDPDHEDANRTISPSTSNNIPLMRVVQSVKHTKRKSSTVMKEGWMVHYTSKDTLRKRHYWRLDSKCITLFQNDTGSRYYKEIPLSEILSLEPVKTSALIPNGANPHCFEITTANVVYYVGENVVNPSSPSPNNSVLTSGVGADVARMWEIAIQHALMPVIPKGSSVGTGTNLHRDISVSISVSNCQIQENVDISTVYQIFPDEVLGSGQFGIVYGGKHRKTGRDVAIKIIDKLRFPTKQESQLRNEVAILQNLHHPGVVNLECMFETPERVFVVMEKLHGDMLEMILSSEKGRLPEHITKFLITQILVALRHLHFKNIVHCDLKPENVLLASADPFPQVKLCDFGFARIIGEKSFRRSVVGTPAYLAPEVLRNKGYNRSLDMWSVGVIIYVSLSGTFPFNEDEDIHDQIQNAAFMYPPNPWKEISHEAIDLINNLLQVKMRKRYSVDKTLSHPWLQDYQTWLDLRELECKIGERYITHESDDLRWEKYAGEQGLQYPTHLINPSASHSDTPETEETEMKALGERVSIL", "experiment": "Inhibition of recombinant human full length GST-tagged PRKD1 expressed in baculovirus at 1 uM", "method_in_brief": "as §2"}, "[5]": {"target": "Leucine-rich repeat serine/threonine-protein kinase 2 (Homo sapiens) (UniProt Q5S007)", "sequence (Q5S007 whole entry)": "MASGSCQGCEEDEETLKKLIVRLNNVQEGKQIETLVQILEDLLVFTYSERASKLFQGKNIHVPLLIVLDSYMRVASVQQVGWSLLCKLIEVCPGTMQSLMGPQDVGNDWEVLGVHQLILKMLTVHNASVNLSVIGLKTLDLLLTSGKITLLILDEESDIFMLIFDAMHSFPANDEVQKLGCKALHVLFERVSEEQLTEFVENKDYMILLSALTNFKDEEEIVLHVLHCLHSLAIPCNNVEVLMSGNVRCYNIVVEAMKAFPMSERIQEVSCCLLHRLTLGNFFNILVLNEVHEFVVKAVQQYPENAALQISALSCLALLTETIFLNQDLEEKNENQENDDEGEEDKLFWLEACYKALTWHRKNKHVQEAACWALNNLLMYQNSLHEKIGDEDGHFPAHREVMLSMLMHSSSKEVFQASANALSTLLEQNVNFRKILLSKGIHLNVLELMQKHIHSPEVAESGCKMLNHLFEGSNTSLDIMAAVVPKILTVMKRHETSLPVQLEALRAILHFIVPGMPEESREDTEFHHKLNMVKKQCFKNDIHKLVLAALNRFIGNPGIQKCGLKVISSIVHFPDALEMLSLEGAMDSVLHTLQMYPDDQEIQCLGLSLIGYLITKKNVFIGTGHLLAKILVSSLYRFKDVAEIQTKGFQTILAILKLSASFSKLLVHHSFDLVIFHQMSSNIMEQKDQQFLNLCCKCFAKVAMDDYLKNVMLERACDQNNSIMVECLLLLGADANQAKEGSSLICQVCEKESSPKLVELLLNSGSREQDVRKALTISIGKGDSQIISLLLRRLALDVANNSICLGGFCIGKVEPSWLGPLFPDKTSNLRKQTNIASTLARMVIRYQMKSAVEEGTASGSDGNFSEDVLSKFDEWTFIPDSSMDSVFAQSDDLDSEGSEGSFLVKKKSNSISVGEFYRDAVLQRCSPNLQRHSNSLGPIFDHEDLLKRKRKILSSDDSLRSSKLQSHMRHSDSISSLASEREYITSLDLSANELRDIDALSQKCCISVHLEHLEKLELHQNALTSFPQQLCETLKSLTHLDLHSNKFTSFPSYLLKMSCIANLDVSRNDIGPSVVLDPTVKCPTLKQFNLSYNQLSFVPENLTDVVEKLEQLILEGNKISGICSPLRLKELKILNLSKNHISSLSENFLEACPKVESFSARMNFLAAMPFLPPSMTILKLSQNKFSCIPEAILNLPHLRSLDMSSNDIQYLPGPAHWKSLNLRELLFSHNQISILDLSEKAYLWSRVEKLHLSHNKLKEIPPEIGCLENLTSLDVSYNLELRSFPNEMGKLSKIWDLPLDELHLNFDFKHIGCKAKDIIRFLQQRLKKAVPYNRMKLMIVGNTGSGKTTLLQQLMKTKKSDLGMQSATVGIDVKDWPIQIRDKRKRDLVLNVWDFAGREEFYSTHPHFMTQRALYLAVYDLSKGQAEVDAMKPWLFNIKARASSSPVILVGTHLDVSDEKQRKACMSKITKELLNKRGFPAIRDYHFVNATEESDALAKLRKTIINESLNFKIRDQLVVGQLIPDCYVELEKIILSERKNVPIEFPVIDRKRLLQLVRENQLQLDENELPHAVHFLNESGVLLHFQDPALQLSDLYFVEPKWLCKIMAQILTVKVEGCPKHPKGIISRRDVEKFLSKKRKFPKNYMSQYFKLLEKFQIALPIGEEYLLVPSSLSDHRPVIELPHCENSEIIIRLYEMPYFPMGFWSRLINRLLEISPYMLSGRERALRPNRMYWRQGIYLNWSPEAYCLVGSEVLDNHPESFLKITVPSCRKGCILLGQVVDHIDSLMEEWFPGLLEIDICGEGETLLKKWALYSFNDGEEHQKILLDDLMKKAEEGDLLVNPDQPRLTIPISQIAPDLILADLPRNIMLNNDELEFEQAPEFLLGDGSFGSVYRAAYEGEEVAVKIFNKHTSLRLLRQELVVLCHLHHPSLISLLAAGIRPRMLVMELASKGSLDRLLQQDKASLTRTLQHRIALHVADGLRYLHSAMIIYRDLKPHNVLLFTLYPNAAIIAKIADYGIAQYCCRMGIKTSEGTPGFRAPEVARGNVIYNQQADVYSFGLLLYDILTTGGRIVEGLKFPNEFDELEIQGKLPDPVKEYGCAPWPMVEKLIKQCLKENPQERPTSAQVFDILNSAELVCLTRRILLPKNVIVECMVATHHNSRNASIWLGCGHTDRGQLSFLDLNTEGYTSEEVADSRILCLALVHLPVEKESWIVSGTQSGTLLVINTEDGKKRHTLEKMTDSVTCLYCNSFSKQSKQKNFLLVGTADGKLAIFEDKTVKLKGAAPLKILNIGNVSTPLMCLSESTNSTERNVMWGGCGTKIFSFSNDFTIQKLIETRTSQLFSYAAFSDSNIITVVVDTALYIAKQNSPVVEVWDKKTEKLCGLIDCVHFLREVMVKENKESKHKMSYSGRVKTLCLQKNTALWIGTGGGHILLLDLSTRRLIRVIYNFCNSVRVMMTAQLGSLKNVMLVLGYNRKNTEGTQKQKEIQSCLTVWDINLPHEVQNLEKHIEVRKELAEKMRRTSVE", "experiment": "Inhibition of recombinant human full length GST-tagged catalytic LRRK2 expressed in baculovirus at 1 uM", "method_in_brief": "as §2"}, "[6]": {"experiment": "Clearance in CD1 mouse at 3 mg/kg, iv by LC/MS/MS analysis", "type": "ADME, organism-based", "conditions": "in vivo", "method_in_brief": "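Mouse pharmacokinetics after a single iv dose of 3 mg/kg in 10% HPbCD + 5% dextrose in WFI at pH 4. Plasma clearance, half-life and steady-state volume of distribution were derived.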"}, "[7]": {"experiment": "Oral bioavailability in CD1 mouse at 10 mg/kg administered via gavage by LC/MS/MS analysis", "type": "ADME, organism-based", "conditions": "in vivo", "method_in_brief": "(§3)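 Mouse pharmacokinetics after oral dosing at 10 or 50 mg/kg. The 10 mg/kg dose was given in 10% HPbCD + 5% dextrose in WFI at pH 4. The 50 mg/kg dose was given in 5% SBECD in WFI at pH 2. Plasma exposure (AUC), half-life and oral bioavailability were derived.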"}, "[8]": {"experiment": "Half life in CD1 mouse at 50 mg/kg, po administered via gavage by LC/MS/MS analysis", "type": "ADME, organism-based", "conditions": "in vivo", "method_in_brief": "as §3"}, "[9]": {"experiment": "Protein binding in CD1 mouse plasma assessed as unbound fraction", "type": "ADME, cell-free"}}}
{"smiles": "CC[C@@H](C)Nc1nc(Nc2cc(N3C[C@@H]4C[C@H]3CN4C)cnc2F)ncc1C", "values": [{"measurement": "IC50", "setting": "[1]", "value": "> 30", "unit": "µM"}, {"measurement": "IC50", "setting": "[2]", "value": "> 30", "unit": "µM"}, {"measurement": "inhibition", "setting": "[3]", "value": 100, "unit": "%"}, {"measurement": "inhibition at 1 µM", "setting": "JAK2", "value": 31, "unit": "%"}, {"measurement": "inhibition", "setting": "[4]", "value": 73, "unit": "%"}, {"measurement": "inhibition", "setting": "[5]", "value": 71, "unit": "%"}, {"measurement": "clearance", "setting": "[6]", "value": 68.7, "unit": "mL/min/kg"}, {"measurement": "bioavailability", "setting": "[7]", "value": 30, "unit": "%"}, {"measurement": "half-life", "setting": "[8]", "value": 5.3, "unit": "h"}, {"measurement": "fraction unbound", "setting": "[9]", "value": 0.15}]}
